Experimental data from ChEMBL document CHEMBL2346559, “Optimization of benzoxazole-based inhibitors of Cryptosporidium parvum inosine 5'-monophosphate dehydrogenase” (J Med Chem, 2013).

Columns and labels:
[1] = target: Inosine-5'-monophosphate dehydrogenase 2 (Homo sapiens, UniProt P12268); experiment: Inhibition of human IMPDH2
[2] = target: T1, Inosine-5'-monophosphate dehydrogenase (Cryptosporidium parvum, UniProt Q8T6T2); experiment: Inhibition of Cryptosporidium parvum N-terminal His6-tagged IMPDH-mediated NADH production expressed in Escherichia coli BL21(DE3) preincubated for 5 mins prior to substrate addition by fluorescence assay in presence of BSA
T1 sequence (Q8T6T2 whole entry): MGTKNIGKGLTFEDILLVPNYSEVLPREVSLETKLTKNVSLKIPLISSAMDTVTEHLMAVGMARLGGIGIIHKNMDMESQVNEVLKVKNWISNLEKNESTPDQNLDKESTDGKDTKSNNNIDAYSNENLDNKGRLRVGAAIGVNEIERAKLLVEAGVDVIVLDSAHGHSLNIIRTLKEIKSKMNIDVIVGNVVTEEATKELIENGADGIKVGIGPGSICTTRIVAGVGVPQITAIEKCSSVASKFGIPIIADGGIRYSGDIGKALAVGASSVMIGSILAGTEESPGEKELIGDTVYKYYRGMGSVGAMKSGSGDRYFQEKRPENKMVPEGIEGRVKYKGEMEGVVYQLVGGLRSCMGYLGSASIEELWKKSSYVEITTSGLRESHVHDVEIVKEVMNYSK
Procedure, shortened: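 Same CpIMPDH fluorescence assay (10 nM enzyme, 300 μM NAD, 150 μM IMP, pH 8.0 Tris buffer, 25 °C, 5 min inhibitor preincubation), run with 0.05% fatty-acid-free BSA added to gauge nonspecific protein binding. Quadruplicate points; IC50 averaged over three determinations.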

[3] = target: T1, Inosine-5'-monophosphate dehydrogenase; experiment: Inhibition of Cryptosporidium parvum N-terminal His6-tagged IMPDH-mediated NADH production expressed in Escherichia coli BL21(DE3) preincubated for 5 mins prior to substrate addition by fluorescence assay
Toxoplasma gondii [4] = experiment: Selectivity ratio of EC50 for wild-type Toxoplasma gondii to EC50 for Toxoplasma gondii expressing Cryptosporidium parvum IMPDH; type: functional
[5] = Cytotoxicity against African green monkey COS cells after 3 days by Alamar blue assay; type: cell-based; conditions: chlorocebus aethiops, read-out: LD50
Procedure, shortened: (§1)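 Tested in parallel against HeLa, HEK293, COS and CHO cells. Viability was read as metabolic activity by alamarBlue and expressed as LD50.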

[6] = Cytotoxicity against CHO cells after 3 days by Alamar blue assay; type: cell-based, Cricetulus griseus; conditions: chinese hamster, read-out: LD50; procedure, shortened: as §1
[7] = Cytotoxicity against human HEK293 cells after 3 days by Alamar blue assay; type: cell-based; conditions: read-out: LD50; procedure, shortened: as §1
[8] = Cytotoxicity against human HeLa cells after 3 days by Alamar blue assay; type: cell-based; conditions: read-out: LD50; procedure, shortened: as §1
Toxoplasma gondii [9] = experiment: Antiparasitic activity against transgenic Toxoplasma gondii expressing Cryptosporidium parvum IMPDH; type: functional, organism-based
Procedure, shortened: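 Engineered T. gondii strain that depends on CpIMPDH for guanine nucleotide synthesis, run alongside the wild-type RH strain, whose native eukaryotic IMPDH also gauges host-cell cytotoxicity. Antiparasitic EC50 is the average of three independent determinations unless otherwise stated, with some values from two determinations.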

Toxoplasma gondii [10] = experiment: Antiparasitic activity against wild-type Toxoplasma gondii expressing eukaryotic IMPDH; type: functional, organism-based
Liver [11] = experiment: Half life in mouse liver microsomes by LC/MS/MS analysis; type: ADME, Microsome
Procedure, shortened: (§2)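 Incubation with mouse liver microsomes at 37 °C, with and without NADPH. Percent of compound remaining measured at several time points; half-life from a fit to first-order decay.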

Liver [12] = experiment: Half life in mouse liver microsomes by LC/MS/MS analysis in presence of NADPH; type: ADME, Microsome; procedure, shortened: as §2
[13] = target: T2, Inosine-5'-monophosphate dehydrogenase (Cryptosporidium parvum) (UniProt Q8T6T2)
T2 sequence (whole entry): T1 sequence (Q8T6T2 whole entry)

[14] = target: T2, Inosine-5'-monophosphate dehydrogenase (Cryptosporidium parvum); remark: listed apart in the source

| SMILES | IC50 [1] [µM] | IC50 [2] [µM] | IC50 [3] [µM] | Ratio EC50 (Toxoplasma gondii [4]) | CC50 at 72 h [5] [µM] | CC50 at 72 h [6] [µM] | CC50 at 72 h [7] [µM] | CC50 at 72 h [8] [µM] | EC50 (Toxoplasma gondii [9]) [µM] | EC50 (Toxoplasma gondii [10]) [µM] | t1/2 (Liver [11]) [min] | t1/2 (Liver [12]) [min] | Kis [13] [nM] | Kis [14] [nM] |
| --- | --- | --- | --- | --- | --- | --- | --- | --- | --- | --- | --- | --- | --- | --- |
| C[C@@H](Oc1cccc2ccccc12)C(=O)Nc1ccc2oc(-c3ccncc3)nc2c1 | > 5 | 0.38 | 0.4 |  |  |  |  |  |  |  |  |  |  |  |
| C[C@H](Oc1cccc(Cl)c1Cl)C(=O)Nc1ccc2nc(-c3ccncc3)oc2c1 | > 5 | 0.004 | 0.0006 | 150 | > 50 | > 50 | > 50 | > 50 | 0.02 | 3 | 9 | 10 |  |  |
| C[C@H](Nc1cccc2ccccc12)C(=O)Nc1ccc2oc(-c3ccncc3)nc2c1 | > 5 |  | 0.014 |  |  |  |  |  |  |  | 27 | 18 |  |  |
| CC(Cc1ccccc1)C(=O)Nc1ccc2oc(-c3ccncc3)nc2c1 (stereo not given) | > 5 |  | > 5 |  |  |  |  |  |  |  |  |  |  |  |
| CC(Oc1cccc(Cl)c1)C(=O)Nc1ccc2oc(-c3ccncc3)nc2c1 (stereo not given) | > 5 | 0.032 | 0.02 | 2 |  |  |  |  | 0.5 | 1.1 |  |  |  |  |
| C[C@H](Nc1cccc(Cl)c1Cl)C(=O)Nc1ccc2oc(-c3ccncc3)nc2c1 | > 5 |  | 0.0005 |  | > 50 | > 50 | > 50 | > 50 |  |  | 110 | 44 |  |  |
| CC(Oc1ccc(Cl)cc1Cl)C(=O)Nc1ccc2oc(-c3ccccc3)nc2c1 (stereo not given) | > 5 |  | > 5 |  |  |  |  |  |  |  |  |  |  |  |
| C[C@H](C(=O)Nc1ccc2oc(-c3ccncc3)nc2c1)c1ccccc1 | > 5 |  | > 5 |  |  |  |  |  |  |  |  |  |  |  |
| C[C@H](Oc1cccc2ccccc12)C(=O)Nc1ccc2oc(-c3ccncc3)nc2c1 | > 5 | 0.008 |  | 5 |  |  |  |  | 0.4 | 2.2 |  | 30 |  |  |
| C[C@H](Oc1cccc(Cl)c1Cl)C(=O)Nc1ccc2oc(-c3ccncc3)nc2c1 | > 5 | 0.0035 | 0.0012 | 16 |  |  |  |  | 0.3 | 5 | 12 | 9 |  |  |
| CC(Oc1ccccc1)c1cn(-c2ccc3oc(-c4cncs4)nc3c2)nn1 (stereo not given) | > 5 |  | > 5 |  |  |  |  |  |  |  |  |  |  |  |
| C[C@H](Oc1cccc(Cl)c1Cl)C(=O)Nc1cc(Cl)c2oc(-c3ccncc3)nc2c1 | > 5 | 0.6 | 0.24 |  |  |  |  |  |  |  |  |  | 150 | 210 |
| C[C@H](Oc1cccc(Cl)c1Cl)C(=O)Nc1ccc2oc(-c3cncs3)nc2c1 | > 5 | 0.0023 | 0.0014 | 15 |  |  |  |  | 0.2 | 3.3 | 11 | 7 |  |  |
| O=C(COc1ccc(Cl)cc1Cl)Nc1ccc2oc(-c3ccncc3)nc2c1 | > 5 |  | > 5 |  |  |  |  |  |  |  |  |  |  |  |
| CC(Oc1cccc2ccccc12)C(=O)Nc1ccc2oc(-c3ncccn3)nc2c1 (stereo not given) | > 5 |  | > 5 |  |  |  |  |  |  |  |  |  |  |  |
| C[C@H](Oc1cccc([N+](=O)[O-])c1Cl)C(=O)Nc1ccc2oc(-c3ccncc3)nc2c1 | > 5 | 0.006 | 0.0023 |  | > 50 | > 50 | > 50 | > 50 | 0.19 |  |  |  |  |  |
| CC(Oc1ccccc1Cl)C(=O)Nc1ccc2oc(-c3ccncc3)nc2c1 (stereo not given) | > 5 | 0.05 | 0.019 | 3 | > 50 | > 50 | 12.5 | > 50 | 0.9 | 3 |  |  |  |  |
| CC(NC(=O)c1ccc2oc(-c3ccncc3)nc2c1)c1ccccc1 (stereo not given) | > 5 |  | > 5 |  |  |  |  |  |  |  |  |  |  |  |
| CC(Oc1cccc2ccccc12)C(=O)Nc1ccc2oc(-c3ccncc3)nc2c1 (stereo not given) | > 5 | 0.014 | 0.009 | 34 |  |  |  |  | 0.2 | 2.4 |  |  |  |  |
| C[C@H](Oc1cccc(C(F)(F)F)c1Cl)C(=O)Nc1ccc2oc(-c3ccncc3)nc2c1 | > 5 | 0.052 | 0.009 |  |  |  |  |  | 0.8 |  |  |  |  |  |
| C[C@H](Oc1cccc(Cl)c1Cl)C(=O)Nc1ccc2nc(-c3cncs3)oc2c1 | > 5 | 0.06 | 0.007 |  |  |  |  |  |  |  |  |  |  |  |
